From PubChem
MBD2 inh: inhibitors of human MBD2 binding to methylated oligonucleotide. Q9UBB5. TR-FRET. inhibition, % at 4.4 µM. hit rate 0.31% among 370,000. AID 686964; in the data active = inhibition above about 13%
Target sequence (Q9UBB5 whole entry, looked up): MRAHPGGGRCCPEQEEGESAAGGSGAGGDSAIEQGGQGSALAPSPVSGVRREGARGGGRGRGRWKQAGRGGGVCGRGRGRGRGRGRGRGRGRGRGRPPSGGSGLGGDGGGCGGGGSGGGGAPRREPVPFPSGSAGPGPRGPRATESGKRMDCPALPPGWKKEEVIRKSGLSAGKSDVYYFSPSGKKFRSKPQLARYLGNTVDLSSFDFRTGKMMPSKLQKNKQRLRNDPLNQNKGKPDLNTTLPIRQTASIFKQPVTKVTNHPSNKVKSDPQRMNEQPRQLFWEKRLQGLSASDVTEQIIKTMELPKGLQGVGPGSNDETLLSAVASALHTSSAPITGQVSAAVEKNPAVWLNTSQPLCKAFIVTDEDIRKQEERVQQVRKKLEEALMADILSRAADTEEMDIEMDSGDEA
ASAP1 GAP inh: ASAP1 ArfGAP inhibition; inhibition, % at 16.5 µM; Q9ULH1; ASAP1-stimulated ARF1 GTP hydrolysis, GDP FP detection; hit rate 0.19% among 360,000; AID 624377; in the data active = inhibition above about 25%;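 note: 0% = vehicle with enzyme and substrate and 100% = no enzyme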
ARFGAP1 inhibitor: inhibits rat ARF GTPase activating protein 1; Arfgap1-stimulated ARF1 GTP hydrolysis, GDP FP detection; hit rate 0.26% among 360,000; AID 651572; inhibition, % at 16.5 µM;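 active = inhibition above a per-plate limit, mean inhibition of low control wells plus 3 SD, cut at about 25% in these data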;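 note: 0% = DMSO wells with enzyme and 100% = wells lacking Arfgap1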
Target sequence (Q62848 1-136 limits assumed): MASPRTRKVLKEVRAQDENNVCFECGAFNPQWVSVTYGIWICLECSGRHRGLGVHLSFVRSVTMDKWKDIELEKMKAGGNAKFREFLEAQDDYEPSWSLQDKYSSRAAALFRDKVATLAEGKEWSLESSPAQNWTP
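material = rat Arfgap1 catalytic domain, aa 1-136 | also added = human ARF1(Δ1-17)-GTP substrate | compound dosing = one concentration, 16.5 µM, DMSO 1.26% | times = GTP hydrolysis reaction 2 h at 25 °C | measured by = FP, GDP Alexa 633 tracer displaced from anti-GDP antibody, 620/688 nm | evaluation = percent inhibition of Arfgap1-stimulated GTP hydrolysis | replication = single well per compound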
TDP2 inh: TDP2 (human) inhibition, absorbance primary screen; recombinant TDP2, T5PNP hydrolysis, p-nitrophenol absorbance 415 nm; inhibition, % at 12.8 µM; hit rate 0.34% among 370,000; AID 720702;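 active = inhibition above the mean of all tested compounds plus 3 SD, set per campaign, cut at about 25% in these data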;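 note: 0% = DMSO with enzyme and 100% = buffer with substrate but no TDP2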
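System – recombinant human TDP2 · Quantity – TDP2 enzyme at 120 nM final · Doses – single concentration, 12.8 µM nominal, with 1% DMSO · Incubation – 2 h at 37 °C · Measured by – epi absorbance of p-nitrophenol freed from T5PNP by hydrolysis · Read-out – % inhibition relative to enzyme-containing and enzyme-free wells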
UHRF1 MBD2 ctr: human UHRF1 methylated DNA binding inhibitors | UHRF1 binding to methylated oligo, TR-FRET | Q96T88 | inhibition, % at 4.4 µM | AID 687016 | hit rate 0.75% among 370,000; in the data active = inhibition above about 21%;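 note: UHRF1 SRA domain binding a hemimethylated CpG hairpin DNA probe; 0% = median of test compound wells and 100% = reference inhibitor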
LEDGF integ inh: blocks HIV-1 LEDGF/p75-dependent DNA integration | TR-FRET IN-LEDGF/p75 DNA integration, Eu/Cy5 | AID 743269 | inhibition, % at 3.7 µM | hit rate 0.64% among 370,000;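 active = inhibition above the screen-wide mean plus 3 SD, cut at about 13% in these data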;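 note: signal is the Cy5 over europium emission ratio at 671 and 618 nm; 0% = plate median of compound wells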
IN multimer up: activates HIV-1 integrase multimerization in LEDGF counter-screen | activation, % at 7.7 µM | TR-FRET HIV-1 integrase multimerization, biochemical | hit rate 17% among 2,000 | shares compounds with LEDGF integ inh; in the data active = activation above about 8.9%
TRFRET interf: optically interferes with TR-FRET readout in LEDGF counter-screen; TR-FRET optical interference counterscreen, HIV-1 IN multimerization; inhibition, % at 7.7 µM; shares compounds with LEDGF integ inh; 2,000 tested, under 10 active;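 active = inhibition above the mean over all tested compounds plus 3 SD, which no compound reached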;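 note: 0% = integrase with antibodies and DMSO and 100% = antibodies without integrase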
LEDGF integ conf: confirmation of HIV-1 LEDGF/p75-dependent integration inhibitors; shares compounds with LEDGF integ inh; TR-FRET LEDGF/p75-dependent HIV-1 integration, biochemical; inhibition, % at 3.7 µM; hit rate 36% among 2,000; AID 1053136; in the data active = inhibition above about 14%
* hit, by the source's call; . = no result shown; ! = a repeat was not active. A selection: hits, their analogues and other compounds. The true share with any hit is near 2%.

SMILES	MBD2 inh	ASAP1 GAP inh	ARFGAP1 inhibitor	TDP2 inh	UHRF1 MBD2 ctr	LEDGF integ inh	IN multimer up	TRFRET interf	LEDGF integ conf
CCC(=O)Nc1nc2ccccc2n1Cc1ccc(Cl)cc1	-1	1	-7	-4	15	15*	0	2	11
CN1C(C(=O)NCc2cccc(C(F)(F)F)c2)CC2Cn3c(nc4ccccc43)C21 (centres undefined)	2	1	1	-7	-2	15*	0	-1	-13
Cc1ccc(Cc2c(-c3ccccc3)nc3c(Cl)cc(C(F)(F)F)cn23)cc1	3	-9	-2	-1	1	20*	1	-5	-1
CSc1nc2c([nH]1)c(=S)n(C)c(=O)n2C	-3	4	5	-3	-3	26*	7	-24	-10
CN1CCN(CP(=O)(N2CCOCC2)N2CCOCC2)CC1	-3	2	0	2	-1	27*	6	-21	3
Oc1ccc(/C=N/N(c2ccccc2)c2ccccc2)c(O)c1O	0	-8	-2	1	-3	26*	-1	6	16*
C/C(=N\N1C(=O)c2ccccc2NC1c1ccco1)c1ccccc1O (centres undefined)	0	11	-3	8	-2	5	.	.	.
Nc1c(C(=O)N/N=C/c2cccnc2)oc2nc(-c3ccco3)cc(-c3ccco3)c12	4	1	3	4	17	53*	40*	-199	91*
Cc1ccc(OCC(=O)Nc2ccc(F)cc2)cc1C	4	-1	-5	7	-3	20*	0	-2	-15
Cc1c(CC(=O)NCC(=O)O)c(=O)oc2cc3oc4c(c3cc12)CCCC4	-2	-9	7	-6	-3	-1	.	.	.
Cc1cc(SCC(=O)NCCN2C(=O)CSC2=O)nc2c(C)cccc12	2	3	2	4	2	23*	6	-30	1
O=C1C(=O)N(Cc2ccc(-c3ccc(F)nc3)cc2)c2ccc(OC(F)(F)F)cc21	-7	.	.	-3	-2	0	.	.	.
CCc1cc(=O)oc2cc(C)c(CN3CCCC(C)C3)c(O)c12 (centres undefined)	12	13	-1	0	27*	19*	1	-4	20*
O=C(Nc1nc(-c2ccco2)c(-c2ccco2)s1)C1CC(=O)N(c2ccc3c(c2)OCCO3)C1 (centres undefined)	9	-2	0	0	9	19*	13*	-64	42*
Cc1cccc(-c2ccc3[nH]c4c(c3c2)CCN2C[C@@H]([C@H](C)OC(=O)Nc3ccccc3C)[C@@H](N(C)C(=O)Nc3ccccc3C)C[C@@H]42)c1	2	21	24	-1	0	56*	2	-5	-5
Cc1ccc(C)c(NC(=O)C2CCCN2S(=O)(=O)c2cccnc2)c1 (centres undefined)	-3	.	.	-2	4	3	.	.	.
CC(C)NC(=O)[C@]1(C#N)CC(=O)N(C)[C@@H]1c1ccccc1	0	.	.	2	1	5	.	.	.
C[C@H]1CN([C@@H](C)CO)C(=O)CCCn2cc(nn2)CO[C@@H]1CN(C)C(=O)C1CC1	-1	4	4	3	0	1	.	.	.
CC(=O)CC[C@@H]1CC[C@]2(CCCN(S(C)(=O)=O)C2)O1	6	.	.	-2	1	-3	.	.	.
CC(=O)c1cccc(Nc2nc(-c3ccccc3)nc3ccccc23)c1	0	16	3	13	1	-6	.	.	.
COc1cccc(Nc2ccccc2C(=O)O)c1	5	16	5	-1	14	-1	.	.	.
Cc1ccc(-c2ccc(=O)n(CC(=O)NCCCN3CCCCC3C)n2)cc1 (centres undefined)	2	5	-4	-14	1	24*	0	-1	-2
C[C@@H]1O[C@@H](Oc2c(-c3ccc(O)c(O)c3)oc3cc(O)cc(O)c3c2=O)[C@H](O)[C@H](O)[C@H]1O	0	5	4	-8	4	21*!	16*	-81	58*
CCc1ccc(/C=C2\Oc3cc(OC(=O)N4CCOCC4)ccc3C2=O)cc1	7	-7	-12	0	6	3	.	.	.
COc1ccc(C(=O)N2CCN(C(=O)CC(C)C)CC2)cc1OC	-1	-1	-2	4	3	1	.	.	.
SMILES	MBD2 inh	ASAP1 GAP inh	ARFGAP1 inhibitor	TDP2 inh	UHRF1 MBD2 ctr	LEDGF integ inh	IN multimer up	TRFRET interf	LEDGF integ conf
CN(Cc1ccccc1)C(=O)OCc1cn(Cc2ccc(F)cc2F)nn1	-5	.	.	-7	1	0	.	.	.
CCOc1ccc(CC(=O)N/N=C/c2cccnc2)cc1OCC	-3	1	-6	7	-4	70*	2	-10	0
COc1cccc(-c2nnc(SCC(=O)OC(C)C)n2-c2ccc(Cl)cc2)c1	2	.	.	-2	-3	-1	.	.	.
CN(C)c1ccc(N/C=C/C(=O)c2ccco2)cc1	-4	-9	-9	16	6	38*	11*	-41	7
Cc1cc(=O)[nH]c(SCC(=O)Nc2ccc(F)c(F)c2)n1	2	.	.	-3	0	-1	.	.	.
Fc1cccc(CO/N=C/c2c(-c3ccccc3)nc3ccc(Cl)cn23)c1	4	1	-4	0	4	2	.	.	.
CC1CCC2(CC1)CCN(CCCOC(=O)Nc1ccc3c(c1)OCO3)C2=O (centres undefined)	2	.	.	4	1	6	.	.	.
O=C(NCc1ccc(C(=O)N2CCCN(Cc3ccccc3)CC2)cc1)c1cccc(Br)c1	6	.	.	-3	2	3	.	.	.
O=CNc1cc(-c2cccc(F)c2)cn2c(-c3ccc(F)cc3)cnc12	0	6	1	-9	-4	1	.	.	.
CCN1C[C@@H]2[C@@H]3C(=O)N(C)C(=O)[C@@H]3[C@](CC)(C(=O)OC)N2C1=NCc1ccccc1	10	3	-2	10	21*	65*	-2	9	2
CCOc1ccccc1C(=O)N1CCC(Oc2cccnc2)CC1	0	.	.	3	3	-1	.	.	.
O=C(Nc1ccc(F)cc1)NC1CCN(Cc2nnnn2Cc2ccco2)CC1	9	-1	14	-8	19	14*	-1	4	-1
CC(C)(C)c1ccc(S(=O)(=O)N2CCC(C(=O)NCc3cccs3)CC2)cc1	-5	.	.	10	0	1	.	.	.
